Source: PubChem BioAssay
STAT1 blocker: inhibitors of IFN-gamma induced STAT1 signaling; NIH 3T3 STAT1-luciferase reporter, luminescence; inhibition, % at 5.5 µM; actives 0.35% (n = 200,000);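 active means inhibition above a set limit, the mean inhibition across all tested compounds plus 3 SD, cut at about 34% in these data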;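 further: 0% = IFN-gamma with DMSO and 100% = IFN-gamma with 300 µM nifuroxazide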
PERK inhibitor: human PERK inhibition, primary cell-based screen | actives 0.17% (n = 220,000) | CHO PERK-DD fusion, SEAP luminescence translation reporter | inhibition, % at 5.6 µM | Q9NZJ5 | AID 1416;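 active means inhibition above the mean inhibition of all tested compounds plus 3 SD, set separately per screening campaign, cut at about 2.9% in these data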;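 further: PERK kinase domain activated by AP20187 dimerizer at 100 nM; 0% = DMSO with dimerizer and 100% = rapamycin at 8.4 µM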
STAT3 act-1: STAT3 signaling activation; U3A cells, IL-6 STAT3-luciferase reporter, luminescence; 100% = signal with IL-6 EC80 alone; activation (% of control), % at 5.6 µM; actives 0.91% (n = 190,000); AID 871;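 active means activation above the screen-wide mean of compound activation plus 3 SD, cut at about 130% in these data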;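 further: 0% = background luminescence of wells with medium and substrate only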
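Detection: reporter luminescence signal / Assay system: STAT1-lacking human U3A cells, STAT3 luciferase reporter / Incubation: compound pre-incubation 1 h before IL-6, then 6 h stimulation at 37 °C / Control set: IL-6-only high control / Read-out: % activation relative to IL-6 control / Probe or stimulus: Interleukin-6, 33 ng/mL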
STAT3 blocker: reduces IL-6 driven STAT3 reporter signal; U3A cells, IL-6 STAT3-luciferase reporter, luminescence; host cell line lacks STAT1; inhibition, % at 5.5 µM; actives 0.89% (n = 190,000); AID 862;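 active means inhibition above the mean inhibition across all screened compounds plus 3 SD, cut at about 44% in these data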;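 further: 0% = DMSO only wells and 100% = 100 µM nifuroxazide control wells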
STAT3 act-2: confirmation of STAT3 signaling activators | shares compounds with STAT3 act-1 | U3A STAT3-luciferase reporter, IL-6 potentiation, luminescence; U3A cells lack STAT1; 100 means same as IL-6 alone | potentiation (% of control), % at 5.7 µM | actives 64% (n = 1,200);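 active means percent activation of the STAT3 luciferase reporter above a set limit taken from the earlier primary screen, cut at about 130% in these data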;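 further: 0% = background signal of medium plus substrate and 100% = median of IL-6 with DMSO wells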
NFkB act 2: NF-kappaB activation in STAT3 activator counter-screen | shares compounds with STAT3 act-1 | human cells, NF-kappaB reporter activation | activation (% of control), % at 5.7 µM | actives 11% (n = 1,200) | AID 1309; in the data active means activation above about 120%;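 further: reporter induced by TNF-alpha stimulation; 100% = median of stimulated DMSO wells and 0% = no signal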
STAT1 act: STAT1 activation in STAT3 activator counter-screen; shares compounds with STAT3 act-1; NIH 3T3 STAT1-luciferase reporter, IFN-gamma, luminescence; activation (% of control), % at 5.7 µM; actives 13% (n = 1,200);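 active means activation above the solvent-only control well mean plus 3 SD, set per screening run, cut at about 120% in these data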;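 further: 100% = IFN-gamma with DMSO median signal so 100% means no change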
Starred values were filed as active, the others as inactive. In the library only some 1.8% were active in any assay of this set; here they are far more common.

How did S=c1nc(C2COc3ccccc3O2)[nH][nH]1 (stereo not given) do in these assays?
STAT1 blocker: 2; PERK inhibitor: 0; STAT3 act-1: 98; STAT3 blocker: 8

What do the screens show for `CC(C)(C)C1(O)CC(C(F)(F)F)=NN1C(=O)Cc1ccc([N+](=O)[O-])cc1` (stereo not given)?
STAT1 blocker: 8; PERK inhibitor: 0; STAT3 act-1: 137*; STAT3 blocker: -44; STAT3 act-2: 152*; NFkB act 2: 110; STAT1 act: 102

Results for NS(=O)(=O)c1ccc(NC(=O)COC(=O)CCC2CCCCC2)cc1 ?
STAT1 blocker: 1; PERK inhibitor: 1; STAT3 act-1: 99; STAT3 blocker: 5

Results for CN(C(=O)COC(=O)c1ccc2ccccc2n1)C1CCS(=O)(=O)C1 (stereo not given) ?
STAT1 blocker: -2; PERK inhibitor: 0; STAT3 act-1: 102; STAT3 blocker: 3

Results for CCCCNS(=O)(=O)c1ccc(NS(=O)(=O)c2c(C)cc(C)cc2C)cc1 ?
STAT1 blocker: 0; PERK inhibitor: 0; STAT3 act-1: 99; STAT3 blocker: -2

How did Fc1cccc2sc(Nc3nc4c(F)cccc4s3)nc12 do in these assays?
STAT1 blocker: -4; PERK inhibitor: 1; STAT3 act-1: 156*; STAT3 blocker: -72; STAT3 act-2: 182*; NFkB act 2: 122*; STAT1 act: 119

How did COc1cc(NC(=O)c2cc(C(C)C)on2)c(OC)cc1Cl do in these assays?
STAT1 blocker: 0; PERK inhibitor: 0; STAT3 act-1: 168*; STAT3 blocker: -69; STAT3 act-2: 152*; NFkB act 2: 97; STAT1 act: 104

What do the screens show for `Cc1ccc(C2CC(c3ccco3)n3ncnc3N2)cc1` (stereo not given)?
STAT1 blocker: 7; PERK inhibitor: 1; STAT3 act-1: 99; STAT3 blocker: 6

Results for C/C(=N\Nc1nc2c(s1)CCCC2)c1ccc(Cl)cc1 ?
STAT1 blocker: 0; PERK inhibitor: -1; STAT3 act-1: 158*; STAT3 blocker: -67; STAT3 act-2: 104; NFkB act 2: 122*; STAT1 act: 114

What do the screens show for `NNc1ncnc2sc3c(c12)CCC3`?
STAT1 blocker: 19; PERK inhibitor: 1; STAT3 act-1: 139*; STAT3 blocker: -40; STAT3 act-2: 137*; NFkB act 2: 102; STAT1 act: 92

How did O=C(N/N=C/c1ccc([N+](=O)[O-])s1)c1ccncc1 do in these assays?
STAT1 blocker: 4; PERK inhibitor: 1; STAT3 act-1: 101; STAT3 blocker: -2

Results for CN(CC(=O)Nc1nc2ccccc2s1)S(=O)(=O)c1ccc(Cl)cc1 ?
STAT1 blocker: -6; PERK inhibitor: -1; STAT3 act-1: 156*; STAT3 blocker: -60; STAT3 act-2: 130; NFkB act 2: 100; STAT1 act: 101

Results for c1ccc(-c2cn(-c3ccccc3)c3[n+]2CCCS3)cc1 ?
PERK inhibitor: 0

What do the screens show for `O=c1c2ccccc2nc2n1C(CSCc1ccc(Cl)cc1Cl)CS2` (stereo not given)?
STAT1 blocker: 19; PERK inhibitor: 0; STAT3 act-1: 84; STAT3 blocker: 19

How did O=S(=O)(Nc1ccc2cn[nH]c2c1)c1ccc(Cl)s1 do in these assays?
STAT1 blocker: 0; PERK inhibitor: 0; STAT3 act-1: 138*; STAT3 blocker: -49; STAT3 act-2: 122; NFkB act 2: 97; STAT1 act: 95

What do the screens show for `CSc1cccc(NC(=S)N2CCC(N(C)C3CCCCC3C)CC2)c1` (stereo not given)?
STAT1 blocker: 2; PERK inhibitor: -1; STAT3 act-1: 91; STAT3 blocker: 13

What do the screens show for `CC(C)C1N=C(c2ccc3c(c2)OCO3)CC(c2ccccc2O)N1` (stereo not given)?
STAT1 blocker: 12; PERK inhibitor: 0; STAT3 act-1: 138*; STAT3 blocker: -37; STAT3 act-2: 126; NFkB act 2: 108; STAT1 act: 90
